As a reminder, the pIC50 is the IC50 on a negative log10 scale, so that one unit is a factor of ten.

38 compounds from ChEMBL document CHEMBL1128509, “A novel type of retinoic acid receptor antagonist: synthesis and structure-activity relationships of heterocyclic ring-containing benzoic acid derivatives” (J Med Chem, 1995) can be followed below.

pIC50: −log10 of the molar value. Active and inactive are the calls of the source. The calls are words filed in the database; no cut-off is given here. Where only a bound is given, the exact number is not on record here.

Experiment [1] in a line: The concentration required to inhibit the binding of [3H]ATRA to retinoic acid receptor in human promyelocytic leukemia cells.
The test system of experiment [2] is HL-60. Kind of experiment: Concentration inhibiting the differentiation-inducing activity of all-trans-retinoic acid (ATRA)(1*10e-8M) in human promyelocytic leukemia cells. Type of experiment: functional, cell-based. The gist of the method: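 HL-60 cells at 1 × 10^5 cells/mL, 1 mL/well, exposed to ATRA (1.0 × 10^-8 M) plus graded test compound concentrations; 5 days in 5% CO2/air. Cells stained with FITC anti-CD11b, fixed in 0.2% paraformaldehyde, and analysed by flow cytometry for % CD11b-positive cells. IC50 read from activity vs log compound concentration plots; mean of two experiments.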

Experiment [3] can be described thus: Differentiation-inducing activity of the compound. ED1/3 value was obtained from the percentage of the differentiated cells (CD11b-positive cells). The format is functional, Homo sapiens. In outline:
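Human promyelocytic leukemia HL-60 cells were exposed to compound alone and scored for differentiation toward mature granulocytes. The read-out was the percentage of CD11b-positive (differentiated) cells, and ED1/3 was derived from these percentages. Activity was judged at concentrations below 3.0 × 10^-6 M. Values are the mean of two experiments.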

The species entered for experiment [4] is Homo sapiens. In words: Differentiation-inducing activity of the compound. ED1/3 value was obtained from the percentage of the differentiated cells (CD11b-positive cells); No activity at concentrations below 3.0e-6M. The format is functional.

As for `CC1(C)CCC(C)(C)c2cc3c(cc21)CCc1c(-c2ccc(C(=O)O)cc2)nn(Cc2cccnc2)c1-3`, the pIC50 is 9.04 in experiment [1] and 8.89 in experiment [2].

`COc1ccncc1-n1cc(-c2ccc(C(=O)O)cc2)c2c1-c1cc3c(cc1CC2)C(C)(C)CCC3(C)C`: the values for the negative logarithm of the IC50 (pIC50) in experiment [1] and in experiment [2] were 8.25 and 6.19, respectively.

As to `CC1(C)CCC(C)(C)c2cc3c(ccc4c(-c5ccc(C(=O)O)cc5)cn(Cc5cccnc5)c43)cc21`, the pIC50 was 7.96 in experiment [1] and 7.11 in experiment [2].

For the compound `CC1(C)CCC(C)(C)c2cc3c(cc21)CCc1c(-c2ccc(C(=O)O)cc2)cn(Cc2cccs2)c1-3`, the negative logarithm of the IC50 (pIC50) in experiment [1] is 8.35; in experiment [2], 6.27.

Consider `CC1(C)CCC(C)(C)c2cc3c(cc21)CCc1c(-c2ccc(C(=O)O)cc2)coc1-3`, for which the pIC50 was under 7.30 in experiment [1] and 6.52 in experiment [2].

`CC1(C)CCC(C)(C)c2cc3c(cc21)CCc1c(-c2ccc(C(=O)O)cc2)cnnc1-3`: the values for the pIC50 in experiment [1] and in experiment [2] were under 7.30 and under 5.52, respectively.

On to `CC1(C)CCC(C)(C)c2cc3c(cc21)OCc1c(-c2ccc(C(=O)O)cc2)cn(Cc2cccnc2)c1-3`, for which the figures for the negative logarithm of the IC50 (pIC50) in experiment [1] and in experiment [2] were 7.72 and 7.00, respectively.

In the case of `CC1(C)CCC(C)(C)c2cc3c(cc21)CCc1c(-c2ccc(C(=O)O)cc2)cn(Cc2ccccc2)c1-3`, the negative-log IC50 (pIC50) in experiment [1] is 8.92; in experiment [2], 6.68.

As for `CC(C)Oc1cc2c(cc1-c1ccccc1)CCc1c(-c3ccc(C(=O)O)cc3)cn(Cc3cccnc3)c1-2`, the figures for the pIC50 in experiment [1] and in experiment [2] were 7.52 and 6.52, respectively.

In experiment [1], `CC1=C(/C=C/C(C)=C/C=C/C(C)=C/C(=O)O)C(C)(C)CCC1` [TRETINOIN] showed a negative-log IC50 (pIC50) of 9.20. In experiment [3], this compound came in with an ED1/3 of 340 pM.

With `CCCCCn1cc(-c2ccc(C(=O)O)cc2)c2c1-c1cc3c(cc1CC2)C(C)(C)CCC3(C)C`, the values for the pIC50 in experiment [1] and in experiment [2] were 7.72 and 6.28, respectively.

On to `CC1(C)CCC(C)(C)c2cc3c(cc21)CCc1c(-c2ccc(C(=O)O)cc2)cn(Cc2cccnc2)c1-3`, for which the negative logarithm of the IC50 (pIC50) in experiment [1] is 9.47; in experiment [2], 8.31.

As for `CC1(C)CCC(C)(C)c2cc3c(cc21)CCc1c(-c2ccc(C(=O)O)cc2)csc1-3`, the results for the negative-log IC50 (pIC50) in experiment [1] and in experiment [2] were under 8.30 and 5.62, respectively.

As for `Cn1nc(-c2ccc(C(=O)O)cc2)c2c1-c1cc3c(cc1CC2)C(C)(C)CCC3(C)C`, the pIC50 in experiment [1] is 7.80. Besides, in experiment [4], the ED1/3 entry was “inactive”.

`CC(C)Oc1cc2c(cc1Cl)CCc1c(-c3ccc(C(=O)O)cc3)cn(Cc3cccnc3)c1-2`: the pIC50 in experiment [1] is 8.54; in experiment [2] it was 6.64.

In the case of `CC1(C)CCC(C)(C)c2cc3c(cc21)CCc1c(-c2ccc(C(=O)O)cc2)cn(CCc2ccccn2)c1-3`, the negative logarithm of the IC50 (pIC50) was 7.80 in experiment [1] and 5.89 in experiment [2].

On to `CC1(C)CCC(C)(C)c2cc3c(cc21)CCc1c(-c2ccc(C(=O)O)cc2)c[nH]c1-3`, for which the pIC50 in experiment [1] is 7.49; in experiment [2], under 5.52.

In experiment [1], `CC1(C)CCC(C)(C)c2cc3c(cc21)CCc1c(-c2ccc(C(=O)O)cc2)n[nH]c1-3` had a negative logarithm of the IC50 (pIC50) of 7.77. Moreover, the ED1/3 result in experiment [4] is “inactive”.

In the case of `CC1(C)CCC(C)(C)c2cc3c(cc21)SCc1c(-c2ccc(C(=O)O)cc2)cn(Cc2cccnc2)c1-3`, the negative-log IC50 (pIC50) was 9.80 in experiment [1] and 8.25 in experiment [2].

With `CC1(C)CCC(C)(C)c2cc3c(cc21)CCc1c(-c2ccc(C(=O)O)cc2)cn(Cc2ccncc2)c1-3`, the negative-log IC50 (pIC50) in experiment [1] is 8.64; in experiment [2] it was 7.08.

With `CC1(C)CCOc2cc3c(cc21)CCc1c(-c2ccc(C(=O)O)cc2)cn(Cc2cccnc2)c1-3`, the pIC50 in experiment [1] was under 7.30; in experiment [2], 5.80.

As to `Cc1cc2c(cc1OC(C)C)-c1c(c(-c3ccc(C(=O)O)cc3)cn1Cc1cccnc1)CC2`, the negative-log IC50 (pIC50) in experiment [1] is 8.43; in experiment [2], 7.43.

Take `COc1cc2c(cc1C(C)C)CCc1c(-c3ccc(C(=O)O)cc3)cn(Cc3cccnc3)c1-2`: the negative-log IC50 (pIC50) is 7.66 in experiment [1] and 6.77 in experiment [2].

On to `CC(C)Oc1cc2c(cc1C(C)C)CCc1c(-c3ccc(C(=O)O)cc3)cn(Cc3cccnc3)c1-2`, for which the pIC50 is 9.01 in experiment [1] and 7.16 in experiment [2].

Consider `Cn1cc(-c2ccc(C(=O)O)cc2)c2c1-c1cc3c(cc1CC2)C(C)(C)CCC3(C)C`, for which the negative logarithm of the IC50 (pIC50) in experiment [1] was under 7.30; in experiment [2], 6.70.

For the compound `CC1(C)CCSc2cc3c(cc21)CCc1c(-c2ccc(C(=O)O)cc2)cn(Cc2cccnc2)c1-3`, the pIC50 is 7.89 in experiment [1] and 5.96 in experiment [2].

As to `CC1(C)CCC(C)(C)c2cc3c(cc21)CCc1c(-c2ccc(C(=O)O)cc2)cn(-c2cnccc2Cl)c1-3`, the values for the pIC50 in experiment [1] and in experiment [2] were 8.49 and 6.31, respectively.

For `CC1(C)CCC(C)(C)c2cc3c(cc21)CCCc1c(-c2ccc(C(=O)O)cc2)cn(Cc2cccnc2)c1-3`, the pIC50 in experiment [1] is 8.33; in experiment [2] it was 7.11.

The compound `Cn1nc2c(c1-c1ccc(C(=O)O)cc1)CCc1cc3c(cc1-2)C(C)(C)CCC3(C)C` had a negative-log IC50 (pIC50) in experiment [1] of 7.10. For the same compound, in experiment [4], the ED1/3 entry is “inactive”.

Consider `CC1(C)CCC(C)(C)c2cc3c(cc21)CCc1c(-c2ccc(C(=O)O)cc2)cn(Cc2ccco2)c1-3`, for which the figures for the pIC50 in experiment [1] and in experiment [2] were 8.47 and 7.29, respectively.

The compound `CC1(C)CCC(C)(C)c2cc(-c3cc(-c4ccc(C(=O)O)cc4)[nH]n3)ccc21` gave a pIC50 in experiment [1] of 7.72. The ED1/3 in experiment [3] worked out at 900 pM.

For `CC1(C)CCC(C)(C)c2cc3c(cc21)CCc1c(-c2ccc(C(=O)O)cc2)cn(C2CC2)c1-3`, the pIC50 in experiment [1] was 7.85; in experiment [2] it was 6.44.

Turning to `CC1(C)CCC(C)(C)c2cc3c(cc21)CCc1c(-c2ccc(C(=O)O)cc2)cn(CC24CC5CC(CC(C5)C2)C4)c1-3`, the pIC50 is under 7.30 in experiment [1] and under 5.52 in experiment [2].

As to `CC1(C)Cc2c(-c3ccc(C(=O)O)cc3)cn(Cc3cccnc3)c2-c2cc3c(cc21)C(C)(C)CCC3(C)C`, the negative logarithm of the IC50 (pIC50) in experiment [1] was under 7.30; in experiment [2] it was 6.00.

In the case of `CC1(C)CCC(C)(C)c2cc3c(cc21)CCc1c(-c2ccc(C(=O)O)cc2)nn(Cc2ccccc2)c1-3`, the pIC50 in experiment [1] is 8.82; in experiment [2], 7.25.

As for `CC1(C)CCC(C)(C)c2cc3c(cc21)CCc1c(-c2ccc(C(=O)O)cc2)ccnc1-3`, the values for the negative-log IC50 (pIC50) in experiment [1] and in experiment [2] were under 7.30 and under 5.52, respectively.

For `CC1(C)CCC(C)(C)c2cc3c(cc21)CCc1c(-c2ccc(C(=O)O)cc2)cn(Cc2ccccn2)c1-3`, the values for the negative logarithm of the IC50 (pIC50) in experiment [1] and in experiment [2] were 9.85 and 7.77, respectively.

As to `CC1(C)CCC(C)(C)c2cc3c(cc21)CCc1c(-c2ccc(C(=O)O)cc2)cn(-c2cccnc2)c1-3`, the negative-log IC50 (pIC50) in experiment [1] is 9.23; in experiment [2] it was 7.48.
